Results taken from ChEMBL document CHEMBL4828745, “Discovery and Structure-Activity Relationships of Quinazolinone-2-carboxamide Derivatives as Novel Orally Efficacious Antimalarials” (J Med Chem, 2021).
pIC50: −log10 of the molar value. Converted amounts (≈) assume the structure as drawn.

Assays:
[1] = test system: Plasmodium falciparum; assay: Antimalarial activity against Plasmodium falciparum Dd2 harbouring Pf-crt, Pf-mdrl,Pf-dhfr, Pf-dhps mutated loci assessed as inhibition of parasite growth incubated for […] by [3H]hypoxanthine incorporation assay based liquid scintillation counting method; assay type: functional, organism-based
How it was run: (§1)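 Drug-resistant laboratory P. falciparum strains were compared against the sensitive strain NF54. Growth inhibition was read by a modified [3H]hypoxanthine incorporation assay over 72 h. IC50 is the mean of two independent biological replicates. Chloroquine and artesunate served as controls.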

[2] = test system: Plasmodium falciparum; assay: Antimalarial activity against Plasmodium falciparum Cam3.1 harbouring Pf-crt, Pf-mdrl,Pf-dhfr, Pf-dhps, pf-kelch13 mutated loci assessed as inhibition of parasite growth incubated for […] by [3H]hypoxanthine incorporation assay based liquid scintillation counting method; assay type: functional, organism-based; how it was run: as §1
[3] = test system: Plasmodium falciparum; assay: Antimalarial activity against Plasmodium falciparum TM90C2b harbouring Pf-crt, Pf-mdrl,Pfd-hfr, Pf-cytbQ0 mutated loci assessed as inhibition of parasite growth incubated for […] by [3H]hypoxanthine incorporation assay based liquid scintillation counting method; assay type: functional, organism-based; how it was run: as §1
[4] = Intrinsic clearance in rat liver microsomes at […] by LC-MS/MS analysis; assay type: ADME, Microsome
How it was run: (§2)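 Liver microsomes (human, mouse or rat) at 0.4 mg/mL protein, 37 °C, with an NADPH-regenerating system. Compound at 0.25 or 0.5 μM. Acetonitrile/diazepam quench, LC-MS quantitation. CLint from the first-order degradation rate constant.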

[5] = Cytotoxicity against human HEK293 cells assessed as cell viability incubated for 72 hrs by Alamar blue assay; assay type: cell-based
How it was run: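 HEK293 cells handled with the same incubation, compound addition and timing as the 72 h parasite assay. Alamar Blue, diluted in growth medium, was incubated 4 h at 37 °C/5% CO2, then 20 h at room temperature before plate read.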

[6] = Intrinsic clearance in human liver microsomes at […] by LC-MS/MS analysis; assay type: ADME, Microsome; how it was run: as §2
[7] = Kinetic solubility of the compound in pH 6.5 phosphate buffer by nephelometry; assay type: physicochemical; conditions: read-out: Kinetic_solubility
How it was run: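 DMSO stock spiked into pH 6.5 phosphate buffer (1% DMSO final). After 30 min, solubility range estimated by nephelometry.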

[8] = test system: Plasmodium falciparum; assay: Antiplasmodial activity against Plasmodium falciparum 3D7 infected in human erythrocyte assessed as intraerythrocytic growth inhibition incubated for 72 hrs by DAPI-staining based imaging analysis; assay type: functional, organism-based; conditions: 3D7, 72 h
How it was run: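 P. falciparum 3D7 cultured in RPMI1640 with hypoxanthine, HEPES, 2.5 mg/mL AlbuMAX II and 5% human serum. Sorbitol-synchronized rings exposed 72 h at 37 °C under 5% CO2/5% O2, then DAPI-stained with saponin/Triton X-100 for 8 h in the dark. High-content imaging with spot detection. Duplicate points. Reference antimalarials run in each assay.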

[9] = Intrinsic clearance in mouse liver microsomes at […] by LC-MS/MS analysis; assay type: ADME, Microsome; how it was run: as §2
[10] = Apparent permeability of the compound from apical to basolateral side in human Caco-2 cells at 20 uM measured after 120 mins by LC-MS analysis; assay type: ADME, cell-based
How it was run: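 Caco-2 monolayers, apical-to-basolateral direction, in pH 7.4 HBSS with 20 mM HEPES on both sides. Donor at nominal 20 μM, 0.1% DMSO final. Flux followed over 120 min. Quantified by LC-MS with mass balance to derive Papp.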

[11] = test system: Plasmodium falciparum; assay: Antimalarial activity against Plasmodium falciparum K1 harbouring Pf-crt, Pf-mdrl,Pf-dhfr, Pf-dhps mutated loci assessed as inhibition of parasite growth incubated for […] by [3H]hypoxanthine incorporation assay based liquid scintillation counting method; assay type: functional, organism-based; how it was run: as §1
[12] = test system: Plasmodium falciparum; assay: Antimalarial activity against Plasmodium falciparum 7G8 harbouring Pf-crt, Pf-mdrl,Pf-dhfr, Pf-dhps mutated loci assessed as inhibition of parasite growth incubated for […] by [3H]hypoxanthine incorporation assay based liquid scintillation counting method; assay type: functional, organism-based; how it was run: as §1
[13] = test system: Plasmodium falciparum; assay: Antimalarial activity against Plasmodium falciparum NF54 assessed as inhibition of parasite growth incubated for 72 hrs by [3H]hypoxanthine incorporation assay based liquid scintillation counting method

| Structure (SMILES) | CC50 at 72 h [5] | pIC50 [8] | also measured |
| --- | --- | --- | --- |
| CCN(CC)CCCC(C)Nc1ccnc2cc(Cl)ccc12 (stereo not given) [CHLOROQUINE] |  |  | pIC50 [1]: 8.00; pIC50 [2]: 6.80; pIC50 [3]: 7.17 |
| O=C(O)c1ccc(CCOc2c(F)ccc3nc(C(=O)NCc4ccccc4)[nH]c(=O)c23)cc1 | > 20 µM | 5.44 | CLH [4]: 123 uL/ml.millig; CLH [6]: 7 uL/ml.millig; solubility kinetic [7]: 6.3 µg/mL (≈ 13.7 µM); CLH [9]: 12 uL/ml.millig; Papp A→B at 2 h, 20 µM [10]: 16 ×10⁻⁶ cm/s |
| CCc1cccc(CN(C)C(=O)c2nc3ccc(F)c(OCCc4ccc(C(=O)O)cc4)c3c(=O)[nH]2)c1 | > 20 µM | < 4.70 |  |
| CCNC(=O)c1ccc(CCOc2c(F)ccc3nc(C(=O)NCc4cccc(CC)c4)[nH]c(=O)c23)cc1 | > 20 µM | < 4.70 |  |
| O=C(O)c1ccc(COCc2cccc3nc(C(=O)NCc4cccc(C(F)(F)F)c4)[nH]c(=O)c23)cc1 | > 20 µM | 6.39 | CLH [4]: 42 uL/ml.millig; CLH [6]: 7 uL/ml.millig |
| CCc1cccc(CNC(=O)c2nc3ccc(F)c(COCc4ccc(C(=O)O)cc4)c3c(=O)[nH]2)c1 | > 20 µM | 5.35 |  |
| CCc1cccc(C(C)NC(=O)c2nc3ccc(F)c(OCCc4ccc(C(=O)O)cc4)c3c(=O)[nH]2)c1 (stereo not given) | > 20 µM | 5.29 |  |
| CCc1cccc(CNC(=O)c2nc3ccc(F)c(COc4ccc(CC(=O)O)cc4)c3c(=O)[nH]2)c1 | > 20 µM | < 4.70 |  |
| CCc1ccccc1CNC(=O)c1nc2ccc(F)c(OCCc3ccc(C(=O)O)cc3)c2c(=O)[nH]1 | > 20 µM | < 4.70 |  |
| CCc1cccc(CNC(=O)c2nc3ccc(Br)c(COCc4ccc(C(=O)O)cc4)c3c(=O)[nH]2)c1 | > 20 µM | < 4.70 |  |
| C[C@H]1[C@H](OC(=O)CCC(=O)O)O[C@@H]2O[C@@]3(C)CC[C@H]4[C@H](C)CC[C@@H]1[C@@]24OO3 [ARTESUNATE] |  | 9.22 | pIC50 [11]: 8.40; pIC50 [1]: 8.22; pIC50 [12]: 8.52; pIC50 [13]: 8.22; pIC50 [2]: 8.40; pIC50 [3]: 8.70 |
| CCc1cccc(CNC(=O)c2nc3ccc(Cl)c(COCc4ccc(C(=O)O)cc4)c3c(=O)[nH]2)c1 | > 20 µM | < 4.70 |  |
| CCc1cccc(CNC(=O)c2nc3c(F)ccc(COCc4ccc(C(=O)O)cc4)c3c(=O)[nH]2)c1 | > 20 µM | 7.27 |  |
| COc1cccc(CNC(=O)c2nc3cccc(COCc4ccc(C(=O)O)cc4)c3c(=O)[nH]2)c1 | > 20 µM | 6.74 |  |
| CCc1cccc(CNC(=O)c2nc3ccc(OC)c(COCc4ccc(C(=O)O)cc4)c3c(=O)[nH]2)c1 | > 20 µM | < 4.70 |  |
| CCc1cncc(CNC(=O)c2nc3cccc(COCc4ccc(C(=O)O)cc4)c3c(=O)[nH]2)c1 | > 20 µM | 6.26 | CLH [4]: 78 uL/ml.millig; CLH [6]: 13 uL/ml.millig; solubility kinetic [7]: 1.6 µg/mL (≈ 3.39 µM) |
| O=C(O)c1ccc(COCc2cccc3nc(C(=O)NCc4ccccc4)[nH]c(=O)c23)cc1 | > 20 µM | 6.55 |  |
| CCc1cccc(NC(=O)c2nc3ccc(F)c(OCCc4ccc(C(=O)O)cc4)c3c(=O)[nH]2)c1 | > 20 µM | 5.50 |  |
| COc1cc(CNC(=O)c2nc3ccc(F)c(OCCc4ccc(C(=O)O)cc4)c3c(=O)[nH]2)ccc1F | > 20 µM | 5.72 |  |
| CCc1ccc(CNC(=O)c2nc3cccc(COCc4ccc(C(=O)O)cc4)c3c(=O)[nH]2)cc1 | > 20 µM | 7.14 |  |
| CCc1cccc(CNC(=O)c2nc3c(Cl)ccc(COCc4ccc(C(=O)O)cc4)c3c(=O)[nH]2)c1 | > 20 µM | 6.80 |  |
| CCc1cccc(C(C)NC(=O)c2nc3cccc(COCc4ccc(C(=O)O)cc4)c3c(=O)[nH]2)c1 (stereo not given) | > 20 µM | 5.23 |  |
